# Measurements published in the RNAGym collection of RNA variant scans (doi:10.1126/science.aae0568).
# Variants at the floor of the assay were thinned out.
# B1: tRNA (parent)
# chain: GUUCCGUUGGCGUAAUGGUAACGCGUCUCCCUCCUAAGGAGAAGACUGCGGGUUCGAGUCCCGUACGGAACG
# Variants of: B1
# Assay: yeast fitness relative to wild type (ratio to wild type); higher = fitter; tRNA-Arg(CCU), competitive growth, 37 C, YPD
# Procedure, shortened: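 Genotype frequency changes were the basis for Darwinian fitness relative to wild type. The frequencies came from 100-nucleotide paired-end sequencing of gene amplicons from the start population and each end population of pooled yeast strains with tRNA-Arg(CCU) gene variants at the native locus. Competition ran in YPD at 37°C for 24 hours in six replicates, genotypes needed ≥ 100 starting reads, and estimates < 0.5 were set to 0.5.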
row,Variant,yeast fitness
1,U7G C46A C61G A69G,≤ 0.5
2,U8C A15C A45C C62G,0.535
3,C11U U19A C30G G68A,≤ 0.5
4,G25A C33U C62A A70C,≤ 0.5
5,U8C C60U,0.832
6,C22G A36C U47A A69C,≤ 0.5
7,U3A U19G A36C,≤ 0.5
8,A15G C24U,1.01
9,U2C C4U C34U,0.719
10,U16A U32A A40C G63C U64A C66G,≤ 0.5
11,A36C A45C G48A G52C G68A,≤ 0.5
12,G17A U26C U53G,0.566
13,A15C C24G A45G C55U,≤ 0.5
14,U8G A21C C24U C33A,≤ 0.5
15,G38C A42G,0.655
16,C5G A20G,0.965
17,U16C A36U G44C A65C,≤ 0.5
18,C5G G68A,0.716
19,G9A A15C A69U,0.86
20,A20U C22G,0.633
21,G6C A37G G68C,0.536

row,Variant,yeast fitness
1,C4U G12A A20G C22U C55U A65U,0.53
2,C27A A42U G67C A69C,0.726
3,C4U G56C,0.655
4,U26A U54A A70U,0.69
5,C29U A42U C61U C66A,≤ 0.5
6,C22G C24U C29U C30G,0.579
7,U3C G10A U13C G58C,≤ 0.5
8,G23A C33G U54A G56C,≤ 0.5
9,A15G A21U A45G C62G,0.506
10,U8C A20G C66A,≤ 0.5
11,A14G C29G C31U C55U A69C,≤ 0.5
12,C4U C5A U13A C31U C34U,0.544
13,C11A A21G C34U A37G U47C A57G C62U,≤ 0.5
14,U8C C27G A57C A70U,≤ 0.5
15,A15G G44C C61U,0.607
16,A14C U54G,≤ 0.5
17,A20U A45C G51U A65G,≤ 0.5
18,C5A C33U G56A,≤ 0.5
19,G12A C33U G41C,≤ 0.5
20,G9C C61A G67A,≤ 0.5
21,A42U A45C,1.17

row,Variant,yeast fitness
1,G17A C34U A57U U64C,≤ 0.5
2,A14C C60U C62U U64A,≤ 0.5
3,G12C A40U C49G G50A,≤ 0.5
4,C29U A42G,0.975
5,U54C C61A,0.776
6,C4U C30U C62A,≤ 0.5
7,G44A C66U,0.86
8,U3A C60A C61U A69U,0.597
9,G52A C55G A69U,≤ 0.5
10,U2G C5G C11G G56C C61G,≤ 0.5
11,A14U C24G C27U U54G,≤ 0.5
12,G12C A14G C27U C33A A45C U54A,≤ 0.5
13,C22U U35C C49U C66U,0.586
14,C11A A20G C62A G67A,≤ 0.5
15,A20U U47G C62G G68A,≤ 0.5
16,C29G G38A A43U,0.689
17,C4A A43G,0.785
18,G6U U32C,0.766
19,U28A A43C A57C,0.608
20,G17A A57C,0.581
21,U7G A40U G63A,0.66

row,Variant,yeast fitness
1,U7G C27A A40U,≤ 0.5
2,U7C G12A G41A A42C G50C A70G,0.53
3,C11U A37G U54A U59G,≤ 0.5
4,A43G A57C G58A A65U,≤ 0.5
5,C5U A40C A42G G68A,≤ 0.5
6,U8G A21U C27G A57G,≤ 0.5
7,G6C G10A C27A,0.586
8,A14U G23A C27A G58C C61U,≤ 0.5
9,C11U U28C C30G C49G,≤ 0.5
10,C5A C24G C62A,≤ 0.5
11,U8C U59A C66A,≤ 0.5
12,G50C G51A C62U,≤ 0.5
13,A21G C22G U35G A36C,0.746
14,C5G G18A G25A C61A,≤ 0.5
15,C11A A21U A43U G58C C60A C66U,0.563
16,U7C G10A C24G,≤ 0.5
17,U3A C29U C31A A40C,0.631
18,C24G G41C,0.582
19,U32G G41A C60G A65G,0.548
20,G10C U26A C31U,0.578
21,C34G A37C C60A,≤ 0.5
